RAD52 inh: inhibitors of human RAD52 DNA annealing | P43351 | recombinant RAD52 DNA annealing, FRET fluorescence | inhibition, % at 18.7 µM | actives 0.46% (n = 360,000) | AID 651710;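 active means every replicate showing at least 50% inhibition; inconclusive means mean inhibition at least 50% but not in every replicate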
MLL AF4-AF9 inh: MLL-AF4/AF9 protein interaction inhibition; P42568; AID 651704; inhibition, % at 10 µM; actives 0.47% (n = 350,000); AlphaScreen, biotin-AF4 peptide binding to FLAG-AF9;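 active means every replicate reaching a set inhibition limit, whatever the replicate mean, cut at about 25% in these data; inconclusive means mean inhibition reaches that limit but some replicates miss it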;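 further: 0% = plate neutral control median and 100% = total signal loss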
Target sequence (P42568 whole entry, looked up): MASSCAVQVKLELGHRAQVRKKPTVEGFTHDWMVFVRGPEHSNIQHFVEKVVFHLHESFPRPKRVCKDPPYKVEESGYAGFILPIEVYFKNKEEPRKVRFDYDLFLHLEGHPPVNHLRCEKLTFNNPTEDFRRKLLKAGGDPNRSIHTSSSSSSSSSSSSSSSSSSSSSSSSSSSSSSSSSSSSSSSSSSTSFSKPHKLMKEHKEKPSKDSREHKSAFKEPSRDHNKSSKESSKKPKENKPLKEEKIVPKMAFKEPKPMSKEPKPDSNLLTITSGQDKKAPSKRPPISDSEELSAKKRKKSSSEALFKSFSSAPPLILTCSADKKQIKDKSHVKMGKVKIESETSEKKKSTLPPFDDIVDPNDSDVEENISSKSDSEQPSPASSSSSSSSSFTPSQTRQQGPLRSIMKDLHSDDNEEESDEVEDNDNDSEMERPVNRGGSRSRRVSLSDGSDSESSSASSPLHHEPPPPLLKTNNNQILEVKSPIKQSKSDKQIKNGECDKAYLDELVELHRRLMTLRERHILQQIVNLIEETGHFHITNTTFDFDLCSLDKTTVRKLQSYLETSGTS
S100A4 MyoIIA: S100A4-myosin IIA interaction inhibition | P26447 | S100A4/TAMRA-MyoIIA peptide fluorescence polarization | inhibition, % at 10.7 µM | actives 0.14% (n = 360,000) | AID 652163;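 active means mean inhibition of at least 70% across replicates, with every replicate also reaching that level; inconclusive means mean inhibition reaches 70% but some replicates fall short; inactive means mean inhibition below 70%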
Target sequence (P26447 whole entry, looked up): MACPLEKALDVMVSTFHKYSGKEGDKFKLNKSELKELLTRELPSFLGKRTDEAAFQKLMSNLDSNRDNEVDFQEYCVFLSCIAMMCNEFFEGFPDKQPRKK
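Test system: S100A4 monomer protein. Medium: HEPES buffer with Ca2+, pH 7.2. Reagent: fluorescent myosin IIA peptide, 5 nM. Compound dosing: single-point compound testing. Timing: 5 min between mix addition and reading. Benchmarks: DMSO neutral and TFP positive wells.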
RAD54 branch: blocks human RAD54 Holliday junction branch migration; actives 0.14% (n = 360,000); Q92698; inhibition, % at 10.4 µM; FAM/BHQ fluorescence; AID 602329;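 active means mean normalized replicate activity at least 40 and at least half of replicates scoring 40 or more; inconclusive means only one of the two criteria met; inactive means mean below 40 and under half of replicates reaching 40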;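 further: 0% = median of neutral control wells and 100% = median of positive control wells; inhibitors cause a drop in the FAM fluorescence signal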
GSIS activator: primary screen for activators of insulin secretion dependent on glucose, INS-1E cells, GLuc reporter luminescence. INS-1E GLuc reporter insulin secretion, 2-3 h. activation, % at 16.6 µM. actives 0.61% (n = 370,000). AID 743287;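 active means lowest replicate activation of at least 40%, so every replicate reaches that level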;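 further: 0% = median of neutral control wells and 100% = median of IBMX positive control wells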
* marks the source's active call; other numbers are inactive results; i = inactive; ? = inconclusive; . = not tested or not shown. Only some compounds are listed: those with a hit (about 1.3% of all), similar ones and a draw of the others.

SMILES | RAD52 inh | MLL AF4-AF9 inh | S100A4 MyoIIA | RAD54 branch | GSIS activator
CCN(CC)c1ccc(/C=N/N2CCN(c3ccccc3OC)CC2)cc1 | -90.5 | 30.4* | -5.9 | -6.7 | -20.5
COC(=O)C[C@@H]1CC[C@H]2[C@H](COc3ccc(NC(=O)NCc4ccccc4)cc3C(=O)N2C)O1 | . | . | . | 4.3 | -1.0
COc1ccc(COCC23N=C4SCc5ccccc5C(=O)N4[C@H](c4ccccc4O2)[C@H]3CO[Si](C)(C)C(C)(C)C)cc1 | 15.4 | -4.4 | 18.8 | -5.7 | .
CCCCCc1cc(=O)oc2c(C(CCN3CCCC(C)C3)c3ccc4c(c3)OCO4)c(OC)cc(OC)c12 (centres undefined) | 10.7 | 20.9 | 4.9 | 4.7 | 36.4
Cc1cc2ccccc2n1CCNC(=O)c1ccc(S(=O)(=O)N2CCCCC2)cc1 | 15.3 | 4.3 | 123.6* | -4.2 | -18.8
Cc1cc(N2CCN(c3ccccc3)CC2)nc2ccccc12 | -2.7 | -0.3 | -10.5 | 4.1 | 0.2
C[C@@H]1CCCCO[C@@H](CN(C)C(=O)c2ccccc2)[C@@H](C)CN([C@H](C)CO)C(=O)c2cc(NC(=O)c3ccncc3)ccc2O1 | . | 0.0 | . | . | -2.1
COc1ccc(-n2c(=S)[nH]c3cc(C(=O)Nc4cccc(C)c4)ccc3c2=O)cc1 | -2.9 | -6.3 | 28.8 | . | -2.2
COc1ccc(CN(C)C[C@@H]2OCCCC[C@H](C)Oc3ccc(NS(=O)(=O)c4ccc(F)cc4)cc3C(=O)N([C@H](C)CO)C[C@@H]2C)cc1 | 52.8* | 13.2 | 4.5 | -1.9 | -2.0
O=C(C1CCCC1)N1CC[C@@H]2[C@H](CO)Nc3ccc(C4=CCCCC4)cc3[C@@H]21 | 21.4 | 34.3* | 0.2 | . | 2.8
CCOC(=O)c1nn(-c2ccccc2)c2nc(Nc3ccccc3)cc(=O)n12 | . | . | . | -3.4 | 78.2*
C#CCOCCOCCOCCNc1nc(N2CCN(C(=O)Cn3cc(CCCCN)nn3)CC2)nc(N2CCN(C(=O)[C@H]([C@@H](C)CC)n3cc(CCCCN)nn3)CC2)n1 | 45.0 | 25.5* | 0.0 | -10.4 | 17.7
CO[C@H]1CN(C)C(=O)c2ccc(NC(=O)NC(C)C)cc2OC[C@@H](C)N(C(=O)NC(C)C)C[C@H]1C | 20.6 | 0.7 | 88.9* | -5.6 | 13.8
CC(C)NC(=O)N(C)C[C@@H]1Oc2ccc(NC(=O)CCCN(C)C)cc2C(=O)N([C@@H](C)CO)C[C@@H]1C | -3.0 | -0.8 | 15.6 | -5.0 | 10.1
Cc1noc(C)c1NC(=O)N(C)C[C@H]1Oc2cc(C#CCC3CCCC3)ccc2S(=O)(=O)N([C@H](C)CO)C[C@H]1C | -6.2 | 37.3* | 10.0 | 3.2 | 0.7
COc1ccc(S(=O)(=O)NCC2CCCN(Cc3cccc(C(C)=O)c3)C2)cc1 (centres undefined) | -136.1 | 0.9 | 87.3* | -8.6 | -3.8
O=C(Cc1cccs1)NNC(=O)c1ccccc1Cl | -23.0 | -2.6 | -4.3 | 3.2 | 14.5
CCN(CC)CCn1c2ccccc2c2cnc(N=CN(C)C)c(C#N)c21 | . | . | . | 96.6* | .
CS(=O)(=O)N1C[C@@H](O)COC[C@H]2O[C@@H](CC(=O)NCc3ccc(-c4ccccc4)cc3)CC[C@@H]21 | 58.7* | 16.8 | 5.6 | 19.3 | -3.8
COc1ccccc1C(=O)Nc1ccc2c(c1)OC[C@H](C)N(C)C[C@@H](C)[C@@H](OC)CN(C)C2=O | 2.4 | 0.7 | 12.5 | 7.1 | 2.0
CC1=C(C)C(=O)C(N2CCOCC2)=CC1=O | -19.9 | 1.5 | -8.8 | 1.2 | 4.8
C[C@H](CO)N1C[C@H](C)[C@@H](CN(C)Cc2ccncc2)Oc2c(NC(=O)Nc3ccc(F)cc3)cccc2C1=O | 4.6 | -0.3 | 12.8 | 12.9 | -2.5
COCC(=O)Nc1ccc2c(c1)C(=O)N(C)[C@H]1CC[C@H](CC(=O)NC3Cc4ccccc4C3)O[C@H]1CO2 | 0.0 | 0.4 | -3.1 | 0.0 | 5.0
COc1cc(O)c(C(CC(=O)N2CCCC2)c2ccc(N(C)C)cc2)c(OC)c1 (centres undefined) | . | . | . | -0.8 | -10.3
Cc1ncc(CO)c(/C=N/NC(=O)c2cc(Br)ccc2O)c1O | -38.6 | 28.3* | 0.9 | . | 0.6
SMILES | RAD52 inh | MLL AF4-AF9 inh | S100A4 MyoIIA | RAD54 branch | GSIS activator
O=C(C[C@H]1CC[C@@H]2[C@H](COC[C@H](O)CN2S(=O)(=O)c2ccccc2)O1)NCc1ccc(-c2ccccc2)cc1 | 56.0* | 10.8 | -1.0 | -6.2 | -6.6
Cc1ccccc1OCCCN1CCC(C(O)(c2ccccc2)c2ccccc2)CC1 | 2.6 | 2.1 | -9.6 | . | .
CCN(CC)CCCCN1c2ccccc2Sc2ccccc21 | 13.1 | 25.4* | 0.3 | -5.0 | -39.4
CC1(C)c2ccccc2N(CC(N)=O)C12C=Cc1ccccc1O2 (centres undefined) | -76.4 | 6.7 | -65.2 | -0.8 | -4.1
CN(C)CCCn1c(=O)n(Cc2ccco2)c(=O)c2c3c(sc21)CCCCC3 | 13.8 | . | -8.1 | . | -6.1
CCc1nc2c(OCc3ccc(OC)cc3)cccn2c1N(C)C(=O)c1ccco1 | -34.3 | 2.8 | -6.3 | -5.9 | .
COc1ccccc1NC(=O)N1CCCCN2[C@@H](CO)[C@@H](c3ccc(C#CC4CCCC4)cc3)[C@@H]2C1 | 45.6 | 11.1 | -4.8 | -11.4 | 55.2*
Cc1cc(C(C)(C)C)ccc1NC(=O)CC(C)(C)CC(=O)O | -7.5 | 25.9* | -1.0 | -5.2 | -13.8
COc1cccc(NC(=O)Nc2ccc3c(c2)C(=O)N(C)[C@H]2CC[C@@H](CC(=O)O)O[C@H]2CO3)c1 | . | . | . | 1.1 | 1.5
C=C(C)CSc1nc2c(c(=O)[nH]c(=O)n2C)n1CCC(C)C | -34.7 | 8.5 | 0.0 | 11.7 | 55.0*
CNC[C@H]1Oc2c(NC(=O)NC(C)C)cccc2C(=O)N([C@H](C)CO)C[C@@H]1C | -7.0 | -0.8 | -6.0 | -6.5 | 6.8
Cc1cccc(S(=O)(=O)N2CC[C@@H]3[C@@H](CO)N(C)c4ccc(-c5ccc(C#N)cc5)cc4[C@@H]32)c1 | 15.6 | -9.9 | -2.0 | 4.9 | -31.2
CCNC(=O)[C@H]1[C@H](CO)[C@H]2Cn3c(ccc(-c4ccc(F)cc4)c3=O)[C@@H]1N2C | 7.4 | -2.4 | 138.0* | 11.9 | -2.3
C[C@@H]1CN([C@H](C)CO)S(=O)(=O)c2ccc(C#CCN(C)C)cc2O[C@@H]1CN(C)CC1CC1 | 7.6 | 6.6 | 96.4* | -11.5 | 2.9
COc1ccc2c3c([nH]c2c1)[C@@H](CO)NCC31CCN(Cc2ccc(F)cc2)CC1 | 72.2* | . | . | . | -10.9
O=C(C[C@H]1C[C@@H]2c3cc(NC(=O)C4CCOCC4)ccc3O[C@@H]2[C@@H](CO)O1)NC1CCCC1 | -11.8 | 1.3 | -2.5 | -0.4 | -14.9

Screening data (PubChem BioAssay)
